Data: ChEMBL document CHEMBL3526048, “In vitro metabolism of rivoglitazone, a novel peroxisome proliferator-activated receptor γ agonist, in rat, monkey, and human liver microsomes and freshly isolated hepatocytes” (Drug Metab Dispos, 2011)

Columns and labels:
Cytochrome P450 3A4 = Cytochrome P450 3A4 (Homo sapiens, UniProt P08684); assay: Activity of human CYP3A4 expressed in microsomes isolated from baculovirus infected insect cell assessed as enzyme-mediated 2-((4-((2,4-dioxothiazolidin-5-yl)methyl)phenoxy)methyl)-1-methyl-1H-benzo[d]imidazol-6-yl hydrogen sulfate formation at 20 uM after 2 hrs by radio-HPLC/LC-MS/MS analysis; format: ADME
Chain of Cytochrome P450 3A4 (P08684 whole entry): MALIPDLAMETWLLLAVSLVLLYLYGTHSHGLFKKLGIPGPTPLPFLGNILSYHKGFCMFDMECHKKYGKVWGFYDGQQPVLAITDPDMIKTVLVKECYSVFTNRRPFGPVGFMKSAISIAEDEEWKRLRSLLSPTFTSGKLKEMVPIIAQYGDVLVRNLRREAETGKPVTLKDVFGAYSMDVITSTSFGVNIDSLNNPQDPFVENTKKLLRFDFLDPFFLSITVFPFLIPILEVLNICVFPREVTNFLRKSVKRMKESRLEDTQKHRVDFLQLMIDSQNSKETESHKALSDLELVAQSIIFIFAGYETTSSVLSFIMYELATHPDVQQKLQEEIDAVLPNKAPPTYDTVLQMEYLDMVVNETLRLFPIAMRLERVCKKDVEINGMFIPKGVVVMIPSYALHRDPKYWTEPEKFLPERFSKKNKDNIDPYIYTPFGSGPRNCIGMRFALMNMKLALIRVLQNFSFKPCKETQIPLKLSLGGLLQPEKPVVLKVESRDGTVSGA
Procedure, shortened: (§1)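 Baculovirus-insect-cell microsomes expressing the human CYP (1 mg/ml protein) were incubated with [14C]rivoglitazone (20 μM) in 50 mM potassium phosphate (pH 7.4) or 100 mM Tris-HCl (pH 7.5) with an NADPH-generating system (2 mM NADP+, 20 mM glucose 6-phosphate, 2 units/ml G6PDH, 10 mM MgCl2) for 2 h at 37°C. Insect-cell control supersomes served as the control. Reactions were stopped with acetonitrile, and the concentrated supernatants were analysed by radio-HPLC, LC-MS and LC-MS/MS.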

[1] = target: T1, UDP-glucuronosyltransferase 2B17 (Homo sapiens, UniProt O75795); assay: Activity of human UGT2B17 expressed in microsomes isolated from baculovirus infected insect cell assessed as enzyme-mediated (2S,3S,4S,5R,6R)-6-((1-carboxy-2-(4-((6-methoxy-1-methyl-1H-benzo[d]imidazol-2-yl)methoxy)phenyl)ethylthio)carbonylamino)-3,4,5-trihydroxytetrahydro-2H-pyran-2-carboxylic acid formation at 20 uM after 4 hrs by radio-HPLC/LC-MS/MS analysis in presence of UDPGA; format: ADME
T1 sequence (O75795 whole entry): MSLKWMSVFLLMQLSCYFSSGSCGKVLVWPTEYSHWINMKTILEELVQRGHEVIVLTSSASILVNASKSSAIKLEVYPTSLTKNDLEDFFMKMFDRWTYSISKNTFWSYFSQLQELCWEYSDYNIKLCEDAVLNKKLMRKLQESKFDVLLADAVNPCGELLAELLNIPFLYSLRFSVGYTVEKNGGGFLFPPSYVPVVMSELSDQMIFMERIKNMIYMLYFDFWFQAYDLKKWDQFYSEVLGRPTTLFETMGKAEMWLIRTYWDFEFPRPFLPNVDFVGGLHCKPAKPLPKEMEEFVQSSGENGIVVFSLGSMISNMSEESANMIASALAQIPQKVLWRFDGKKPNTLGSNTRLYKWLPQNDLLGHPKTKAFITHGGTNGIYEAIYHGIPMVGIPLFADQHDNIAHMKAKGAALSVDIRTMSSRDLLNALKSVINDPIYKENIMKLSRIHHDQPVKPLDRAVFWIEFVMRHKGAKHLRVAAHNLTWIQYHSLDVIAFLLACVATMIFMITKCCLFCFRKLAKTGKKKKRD

Liver microsome [2] = assay: Drug metabolism in Sprague-Dawley rat liver microsomes assessed as formation of 3-(4-((6-methoxy-1-methyl-1H-benzo[d]imidazol-2-yl)methoxy)phenyl)-2-(methylsulfonyl)propanamide at 20 uM after 2 hrs by radio-HPLC/LC-MS/MS analysis in presence of NADPH-generating system/SAM; format: ADME
Cytochrome P450 1A2 = target: T2, Cytochrome P450 1A2 (Homo sapiens, UniProt P05177); assay: Activity of human CYP1A2 expressed in microsomes isolated from baculovirus infected insect cell assessed as enzyme-mediated 2-mercapto-3-(4-((6-methoxy-1-methyl-1H-benzo[d]imidazol-2-yl)methoxy)phenyl)propanoic acid formation at 20 uM after 2 hrs by radio-HPLC/LC-MS/MS analysis in presence of NADPH-generating system; format: ADME
T2 sequence (P05177 whole entry): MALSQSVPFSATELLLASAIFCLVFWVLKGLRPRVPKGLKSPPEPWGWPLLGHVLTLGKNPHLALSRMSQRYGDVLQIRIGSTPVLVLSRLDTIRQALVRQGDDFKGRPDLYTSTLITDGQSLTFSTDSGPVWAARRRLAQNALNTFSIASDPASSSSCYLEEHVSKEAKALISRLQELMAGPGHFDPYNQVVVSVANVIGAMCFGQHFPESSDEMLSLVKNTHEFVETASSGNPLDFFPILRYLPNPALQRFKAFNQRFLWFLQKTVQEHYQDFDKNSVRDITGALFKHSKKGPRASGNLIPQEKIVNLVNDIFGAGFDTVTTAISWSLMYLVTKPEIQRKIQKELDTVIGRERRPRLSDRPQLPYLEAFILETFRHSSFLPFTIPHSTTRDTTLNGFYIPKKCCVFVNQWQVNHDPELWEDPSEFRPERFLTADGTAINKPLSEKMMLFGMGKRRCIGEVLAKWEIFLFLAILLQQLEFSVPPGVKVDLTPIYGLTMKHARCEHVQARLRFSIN
Procedure, shortened: (§2)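 Baculovirus/insect-cell microsomes expressing single human CYPs, 1 mg/ml protein, with 50 mM potassium phosphate (pH 7.4) or 100 mM Tris-HCl (pH 7.5). NADPH-generating system: 2 mM NADP⁺, 20 mM glucose 6-phosphate, 2 units/ml G6PDH, 10 mM MgCl₂. [¹⁴C]rivoglitazone at 20 μM, 2 h at 37°C with shaking. Control used insect-cell control supersomes. Stopped with acetonitrile; supernatant concentrated under nitrogen; metabolites analysed by radio-HPLC, LC-MS and LC-MS/MS.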

Liver microsome [3] = assay: Drug metabolism in human liver microsomes assessed as formation of 2-mercapto-3-(4-((6-methoxy-1-methyl-1H-benzo[d]imidazol-2-yl)methoxy)phenyl)propanoic acid at 20 uM after 2 to 4 hrs by radio-HPLC/LC-MS/MS analysis in presence of UDPGA, UDPGA/SAM and NADPH-generating system; format: ADME
Cytochrome P450 2C19 = Cytochrome P450 2C19 (Homo sapiens, UniProt P33261); assay: Activity of human CYP2C19 expressed in microsomes isolated from baculovirus infected insect cell assessed as enzyme-mediated 5-(4-((6-hydroxy-1-methyl-1H-benzo[d]imidazol-2-yl)methoxy)benzyl)thiazolidine-2,4-dione formation at 20 uM after 2 hrs by radio-HPLC/LC-MS/MS analysis in presence of NADPH-generating system and NADPH-generating system/SAM; format: ADME; procedure, shortened: as §2
Chain of Cytochrome P450 2C19 (P33261 whole entry): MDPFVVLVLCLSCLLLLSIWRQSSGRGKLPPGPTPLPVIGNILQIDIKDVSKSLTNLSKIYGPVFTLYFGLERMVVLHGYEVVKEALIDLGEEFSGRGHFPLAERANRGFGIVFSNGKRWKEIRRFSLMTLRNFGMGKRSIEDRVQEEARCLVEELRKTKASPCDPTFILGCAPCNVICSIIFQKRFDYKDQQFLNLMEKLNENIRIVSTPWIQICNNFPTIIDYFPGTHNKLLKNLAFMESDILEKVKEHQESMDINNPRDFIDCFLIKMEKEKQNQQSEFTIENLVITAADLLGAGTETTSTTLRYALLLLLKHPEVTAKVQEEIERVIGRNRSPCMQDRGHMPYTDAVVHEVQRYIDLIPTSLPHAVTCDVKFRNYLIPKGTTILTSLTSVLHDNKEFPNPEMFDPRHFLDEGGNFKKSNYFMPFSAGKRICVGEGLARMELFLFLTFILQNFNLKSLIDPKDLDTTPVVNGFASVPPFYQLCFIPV

[4] = Drug metabolism in human hepatocytes assessed as formation of 3-(4-((6-methoxy-1-methyl-1H-benzo[d]imidazol-2-yl)methoxy)phenyl)-2-(methylsulfinyl)propanamide at 30 uM after 3 hrs by radio-HPLC/LC-MS/MS analysis in presence of NADPH-generating system/SAM; format: ADME, cell-based, Hepatocyte
Cytochrome P450 3A5 = Cytochrome P450 3A5 (Homo sapiens, UniProt P20815); assay: Activity of human CYP3A5 expressed in microsomes isolated from baculovirus infected insect cell assessed as enzyme-mediated 2-((4-((2,4-dioxothiazolidin-5-yl)methyl)phenoxy)methyl)-1-methyl-1H-benzo[d]imidazol-6-yl hydrogen sulfate formation at 20 uM after 2 hrs by radio-HPLC/LC-MS/MS analysis; format: ADME; procedure, shortened: as §1
Chain of Cytochrome P450 3A5 (P20815 whole entry): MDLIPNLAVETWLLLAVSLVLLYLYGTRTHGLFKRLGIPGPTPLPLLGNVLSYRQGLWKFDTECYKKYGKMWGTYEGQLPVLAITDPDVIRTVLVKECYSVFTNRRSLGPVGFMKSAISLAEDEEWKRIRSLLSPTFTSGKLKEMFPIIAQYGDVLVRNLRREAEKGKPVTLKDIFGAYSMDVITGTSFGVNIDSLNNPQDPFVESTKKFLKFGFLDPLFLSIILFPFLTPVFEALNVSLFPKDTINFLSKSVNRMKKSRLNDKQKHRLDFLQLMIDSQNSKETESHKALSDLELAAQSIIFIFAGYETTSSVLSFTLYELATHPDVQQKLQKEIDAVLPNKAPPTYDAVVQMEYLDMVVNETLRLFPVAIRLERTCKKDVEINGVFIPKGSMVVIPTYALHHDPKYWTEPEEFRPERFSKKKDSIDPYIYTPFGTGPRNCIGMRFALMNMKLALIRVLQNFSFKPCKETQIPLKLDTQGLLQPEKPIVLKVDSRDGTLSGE

Compound: COc1ccc2nc(COc3ccc(C[14CH]4SC(=O)NC4=O)cc3)n(C)c2c1.Cl (racemic)
- Drug metabolism (Cytochrome P450 3A4): metabolite_not_detected
- Drug metabolism [1]: metabolite_not_detected
- Drug metabolism (Liver microsome [2]): metabolite_detected
- Drug metabolism (Cytochrome P450 1A2): metabolite_detected
- Drug metabolism (Liver microsome [3]): metabolite_detected
- Drug metabolism (Cytochrome P450 2C19): metabolite_detected
- Drug metabolism [4]: metabolite_detected
- Drug metabolism (Cytochrome P450 3A5): metabolite_not_detected
